From ChEMBL document CHEMBL4024800, “α-Amino-β-carboxymuconate-ε-semialdehyde Decarboxylase (ACMSD) Inhibitors as Novel Modulators of De Novo Nicotinamide Adenine Dinucleotide (NAD+) Biosynthesis” (J Med Chem, 2018)

Key:
[1] = molecular target: T1, Nuclear receptor subfamily 1 group I member 2 (Homo sapiens, UniProt O75469); assay: Activity at PXR (unknown origin)
T1 sequence (O75469 whole entry): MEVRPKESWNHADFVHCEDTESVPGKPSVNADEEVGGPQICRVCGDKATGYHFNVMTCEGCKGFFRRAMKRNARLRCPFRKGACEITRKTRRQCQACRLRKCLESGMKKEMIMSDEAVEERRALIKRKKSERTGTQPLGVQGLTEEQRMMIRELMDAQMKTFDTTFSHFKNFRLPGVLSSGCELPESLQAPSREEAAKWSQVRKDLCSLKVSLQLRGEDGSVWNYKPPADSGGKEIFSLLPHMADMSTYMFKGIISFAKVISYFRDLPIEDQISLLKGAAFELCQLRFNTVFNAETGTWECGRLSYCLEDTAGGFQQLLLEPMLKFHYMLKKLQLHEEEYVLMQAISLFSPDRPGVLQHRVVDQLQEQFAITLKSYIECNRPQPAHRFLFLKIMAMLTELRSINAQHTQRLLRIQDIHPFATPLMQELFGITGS
Outline: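 Eight-point serial dilutions tested in an in-house AlphaScreen-based nuclear receptor panel; activity derived from nonlinear regression curves.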

[2] = Tmax in CD1 mouse at 5 mg/kg, po measured up to 8 hrs post dose; format: ADME, organism-based; details: in vivo
Outline: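 Mice dosed orally at 5 mg/kg in 0.5% (w/v) HPMC in water with 5% (v/v) DMSO; blood, liver and kidney concentrations followed to 8 h. AUC0–8h given in h·ng/mL; parameters reported as means.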

Activity [1]: Not Active
Tmax [2]: 2 h
Structure (SMILES): N#Cc1c(-c2cccs2)nc(SCc2cccc(CC(=O)O)c2)[nH]c1=O
